SENP6 inh – SENP6 protease inhibition; Q9GZR1; Recombinant SENP6 catalytic domain, aminoluciferin luminescence; inhibition, % at 10 µM; hit rate 1.8% among 330,000; AID 2599;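 active = inhibition above about 50% at the single tested dose, limit read from the data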;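 also: plate controls were DMSO wells with enzyme for no effect and DMSO wells lacking enzyme for full effect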
SENP8 block-1 – inhibitors of human SENP8 protease | Q96LD8 | AID 2540 | purified SENP8, Z-RLRGG-aminoluciferin cleavage, luminescence | inhibition, % at 10 µM | hit rate 1.2% among 330,000; in the data active = inhibition above about 50%
SENP1 FRET inh – blocks the human SENP1 SUMO protease catalytic domain; recombinant SENP1 catalytic domain, CyPet-SUMO1-YPet FRET cleavage; inhibition, % at 10 µM; hit rate 0.21% among 360,000;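 active = inhibition at least 30% at 10 µM, raw YFP signal under a set limit, fluorescence ratio 0.5 to 1.5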;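 also: 0% = enzyme with DMSO and 100% = no enzyme wells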
Target sequence (Q9P0U3 419-644 limits assumed): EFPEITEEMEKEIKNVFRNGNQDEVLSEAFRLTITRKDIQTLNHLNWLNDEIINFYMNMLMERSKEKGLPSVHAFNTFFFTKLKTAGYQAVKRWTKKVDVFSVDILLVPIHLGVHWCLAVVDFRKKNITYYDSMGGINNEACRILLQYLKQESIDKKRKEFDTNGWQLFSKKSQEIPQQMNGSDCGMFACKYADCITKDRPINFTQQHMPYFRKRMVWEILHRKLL
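Test system: recombinant human SENP1 catalytic domain, His6-tagged / Medium: pH 8 Tris buffer with EDTA, NaCl, BME, BSA, NP40, catalase / Also added: SUMO1 FRET substrate flanked by Cypet and Ypet, 25 nM / Times: 50 min reaction at room temperature / Signal: FRET, CFP and YFP emission / Control set: no-enzyme low control and enzyme-plus-DMSO high control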
SENP8 block-2 – inhibitors of human SENP8 protease; inhibition, % at 20 µM; hit rate 0.64% among 360,000; recombinant SENP8, Nedd8 substrate fluorescence; Q96LD8; in the data active = inhibition mostly above about 40%, no sharp cut-off; inactive = mostly below about 27%
SENP7 block – inhibitors of human SENP7 protease | Q9BQF6 | recombinant SENP7, Z-RLRGG-aminoluciferin luminescence, 40 min | inhibition, % at 5 µM | hit rate 1.5% among 330,000;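 active = inhibition above about 50% at the single test dose, limit read from the data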;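 also: plate controls were DMSO with enzyme for no effect and no enzyme buffer wells for full effect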
Target sequence (Q9BQF6 706-1050 limits assumed): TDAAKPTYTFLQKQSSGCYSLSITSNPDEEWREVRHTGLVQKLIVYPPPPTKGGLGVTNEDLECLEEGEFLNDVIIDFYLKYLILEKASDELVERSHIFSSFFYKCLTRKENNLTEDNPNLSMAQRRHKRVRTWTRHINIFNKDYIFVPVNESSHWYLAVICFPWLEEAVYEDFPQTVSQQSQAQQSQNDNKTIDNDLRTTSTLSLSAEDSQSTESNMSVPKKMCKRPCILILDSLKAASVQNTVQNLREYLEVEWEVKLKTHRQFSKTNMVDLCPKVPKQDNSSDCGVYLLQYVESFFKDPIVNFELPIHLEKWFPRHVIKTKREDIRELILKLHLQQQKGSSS
SENP8 confirm – human SENP8 inhibition, confirmed; Recombinant SENP8, Z-RLRGG-aminoluciferin luminescence, 60 min; hit rate 40% among 6,200; shares compounds with SENP7 block; inhibition, % at 12.5 µM;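 active = mean inhibition across replicates above about 50%, limit read from the data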
SENP6 confirm – human SENP6 inhibition, confirmed. hit rate 58% among 6,200. inhibition, % at 12.5 µM. AID 488915. recombinant SENP6, Z-RLRGG-aminoluciferin luminescence. shares compounds with SENP7 block
SENP7 confirm – human SENP7 inhibition, confirmed; hit rate 69% among 6,200; inhibition, % at 12.5 µM; recombinant SENP7, Z-RLRGG-aminoluciferin luminescence, 40 min; shares compounds with SENP7 block
Casp3 select – inhibits human caspase-3 in SENP selectivity test; shares compounds with SENP7 block; purified caspase-3, Z-DEVD-aminoluciferin luminescence, 60 min; inhibition, % at 12.5 µM; hit rate 60% among 6,200;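 active = mean inhibition above about 50%, limit read from the data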;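 also: plate controls were enzyme with DMSO for no effect and wells without caspase-3 for full effect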
SENP luc ctr – luminescence interference (SENP counter-screen). shares compounds with SENP7 block. Pre-incubated SENP8/Z-RLRGG-aminoluciferin, luciferase luminescence interference. inhibition, % at 12.5 µM. hit rate 39% among 6,200;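 active = mean inhibition above about 50% when retested at one dose, limit read from the data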;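 also: plate controls were DMSO wells with completed reaction for no effect and substrate without enzyme for full effect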
* = called active by the depositor; i = inactive; . = no result given. The list is not random: actives were taken first. Their share in the collection is about 2.5%.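 The calls were made as follows, unless noted: active = mean inhibition above about 50% in the one-dose retest (limit read from the data); inactive = the rest.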

SMILES	SENP6 inh	SENP8 block-1	SENP1 FRET inh	SENP8 block-2	SENP7 block	SENP8 confirm	SENP6 confirm	SENP7 confirm	Casp3 select	SENP luc ctr
CCCSc1ccc2nc(-c3ccccc3)cn2c1	96*	96*	3	-356	98*	98*	99*	102*	97*	93*
C[C@@H]1CN([C@H](C)CO)C(=O)CCCn2nncc2CO[C@H]1CN(C)C(=O)c1ccc(N2CCN(C)CC2)cc1	.	.	-2	7	.	.	.	.	.	.
COCCCNC(=O)C(=O)Nc1cc2c3c(c1)CCN3C(=O)CC2	5	7	1	19	5	.	.	.	.	.
N/C(=N\OC(=O)/C=C/c1ccccc1Cl)c1cccnc1	49	27	6	24	52*	9	5	20	10	36
COc1cc(CN2C(=O)C(Cc3ccccc3)ON=C2c2ncccc2C)cc(OC)c1 (centres undefined)	.	.	0	2	.	.	.	.	.	.
CN1/C(=C\C=C2/SC(=S)NC2=O)C(C)(C)c2ccccc21	-7	-3	39	28	3	.	.	.	.	.
Oc1cccc2c(NC(=S)Nc3ccc(OC(F)F)cc3)cccc12	94*	80*	-42	-190	49	-4	15	2	5	15
COC(=O)N(C)c1nc2ccccc2s1	-13	-4	1	27	4	.	.	.	.	.
O=c1oc2ccccc2cc1-c1nc(-c2ccccc2)no1	38	57*	14	i	82*	11	28	29	25	-3
COc1ccc2c(=O)c(-c3ccccc3)coc2c1	79*	75*	-1	3	80*	40	73*	93*	84*	34
Nc1c(Cl)cc2c(c1Oc1ccccc1)C(=O)c1ccccc1C2=O	58*	42	70*	33	-5	10	-3	6	6	2
COc1cc2c(cc1OC)C(c1ccccc1)NC(C)(C)C2 (centres undefined)	13	2	0	22	-1	.	.	.	.	.
O=S(=O)(c1cccnc1)N1CCn2cccc2C1c1ccccc1F (centres undefined)	3	-3	-3	-4	-6	.	.	.	.	.
COc1ccc(-c2csc(Nc3ncccc3C)n2)cc1	100*	92*	1	11	93*	95*	97*	102*	87*	92*
COc1ccccc1Cc1c(-c2ccc(C)cc2)nc2ccc(Br)cn12	.	.	12	-10	.	.	.	.	.	.
CCOc1ccccc1OCC(=O)NCCc1ccc(S(N)(=O)=O)cc1	-3	6	1	3	28	.	.	.	.	.
COc1cc(/C=C2\SC(=S)N(Nc3ccccc3)C2=O)ccc1O	93*	89*	50	52*	72*	95*	96*	100*	78*	94*
Cc1cccc(C#Cc2ccccc2)n1	91*	84*	0	5	90*	-8	73*	96*	82*	8
O=C(Nc1ccc(C(=O)N2CCCC2)cc1)c1ccccc1F	69*	58*	4	5	77*	66*	68*	91*	93*	78*
Cc1ccc(N=Nc2c(N)nn(-c3ccccc3)c2N)cc1	23	-8	2	24	11	.	.	.	.	.
Cc1ccc(C(=O)Nc2ccc(O)cc2C(=O)O)cc1	63*	35	1	12	42	62*	58*	83*	75*	64*
CC(=O)Nc1ccc(NC(=O)CC2(CC(=O)N3CCOCC3)CCCC2)cc1	-14	4	0	12	-4	.	.	.	.	.
Clc1ccccc1-c1nc(-c2ccncc2)no1	81*	75*	1	12	80*	82*	84*	97*	84*	71*
Cc1ccc(NC(=O)N2CCc3ccccc3C2)cc1C	-11	-4	-2	4	-4	.	.	.	.	.
Cc1nn(-c2ccc(Cl)cc2Cl)c(=O)c2ccccc12	-10	2	3	12	-4	.	.	.	.	.
SMILES	SENP6 inh	SENP8 block-1	SENP1 FRET inh	SENP8 block-2	SENP7 block	SENP8 confirm	SENP6 confirm	SENP7 confirm	Casp3 select	SENP luc ctr
Cc1ccc(S(=O)(=O)N2CCN(C(C)C(=O)Nc3ccccc3-c3ccccc3)CC2)cc1 (centres undefined)	2	1	-1	7	11	.	.	.	.	.
CC(C)[C@H](NC(=O)c1cc2cc(Cl)ccc2n1C)C(=O)N[C@@H](C(=O)O)c1ccccc1	-15	1	-1	1	12	.	.	.	.	.
Cc1nc(-c2ccc([N+](=O)[O-])cc2)sc1C(=O)O	91*	92*	3	-7	97*	11	7	101*	97*	93*
CN1/C(=C/C=C(C#N)C#N)C(C)(C)c2ccccc21	3	-3	-35	9	-4	.	.	.	.	.
Clc1ccc(-c2nc3n(n2)Cc2ccccc2-3)cc1	63*	87*	-1	20	99*	-20	11	26	30	2
COc1cc(CN2C[C@@H](CO)O[C@@H](n3cnc4c(NCc5ccncc5)ncnc43)C2)cc(OC)c1OC	.	.	-1	8	.	.	.	.	.	.
Cc1cc[n+](-c2[nH]c(=O)sc2/C=N/NC([S-])=Nc2ccccc2)cc1C	-10	-5	27	24	1	.	.	.	.	.
COc1ccc(Cn2c(O)c(C=Nc3ccc(OC)cc3)c3ccccc3c2=O)cc1	58*	8	-30	-58	33	10	16	8	3	-8
Cc1ccc(CN=c2c([N+](=O)[O-])nn(-c3ccc4c(c3)OCCO4)n2O)cc1	59*	16	2	21	35	20	30	58*	14	6
O=c1cc(-c2ccc(O)c(O)c2)oc2cc(O)c([C@@H]3O[C@H](CO)[C@@H](O)[C@H](O)[C@H]3O)c(O)c12	-19	-14	15	30	-12	.	.	.	.	.
COc1ccc2nc(NC(=O)Cc3cccs3)sc2c1	2	5	-16	17	11	.	.	.	.	.
COc1cccc(N/C=C/C(=O)c2ccc(C)cc2)c1	91*	95*	-65	-174	96*	96*	98*	101*	94*	93*
CCOc1cc(Cl)c(CNCCCN2CCOCC2)cc1OC	4	-11	1	8	12	.	.	.	.	.
Cc1nc(N2CCOCC2)[nH]c(=O)c1[N+](=O)[O-]	12	0	1	30	10	.	.	.	.	.
CC(NS(=O)(=O)c1cccc(C(=O)N(C)Cc2ccc(N3CCOCC3)cc2)c1)c1ccccc1 (centres undefined)	.	.	-1	17	.	.	.	.	.	.
O=c1nc(N/N=C/C=C/c2ccccc2)cn[nH]1	48	21	2	20	53*	10	7	24	32	8
NC(=O)c1c(NC(=O)c2ccc(F)cc2)sc2c1CCC2	31	-5	-40	-147	11	.	.	.	.	.
CCN(CC)c1ccc(NC(=O)COC(=O)/C=C/c2nc3ccccc3s2)cc1	-20	0	0	4	-1	.	.	.	.	.

Bioassay records from PubChem.
